High-throughput results: PubChem BioAssay, several laboratories
MT stabilizer: microtubule stabilizers in HeLa cells, primary screen, imaging, high-content imaging; % tubulin-high responders, % at 10 µM; AID 2205, 2009; actives 0.83% (n = 200,000); HeLa tubulin immunostaining HCS, 24 h; share of cells brighter than vehicle mean+2SD;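 active = plate Z-score above 3 for both tubulin-high and condensed-nucleus cell shares, with cell loss under 80%, at 10 µM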;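 note: anti alpha tubulin signal scored within the nucleus-defined area of each cell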
b-catenin transl: modulators of beta-catenin nuclear translocation, primary screen, imaging, HeLa cells, immunofluorescence, high-content; nuclear translocation activity, % at 5 µM; actives 0.3% (n = 190,000);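 active = nuclear translocation activity above 50% at 5 µM, with a well cell count of 50 or more; inconclusive = wells under 50 cells across six images, flagged as toxic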;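 note: per-cell ratio of nuclear to cytoplasmic median beta-catenin stain intensity; plate controls were DMSO negative control for no effect and GSK-3 inhibitor IX positive control for full effect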
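Assay system: human HeLa cells, native beta-catenin; doses: 5 µM primary, 0.02–20 µM confirmation; incubation: compound treatment 24 h, 37°C, 5% CO2; technique: fluorescence imaging of beta-catenin antibody stain plus DAPI; measure: % activation, nuclear-to-cytoplasmic median beta-catenin signal ratio per cell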
Ins promoter up: insulin promoter activators in MIN6 cells, imaging, high-content screening, mouse beta cells; MIN6 insulin promoter-GFP reporter; active compounds read high; z-score at 5 µM; actives 0.3% (n = 190,000); AID 1625, 2009;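 active = z-score above 3 at 5 µM with at least 500 cells counted in the well; inconclusive = wells under 500 cells, flagged as cytotoxic or low count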
Autophagy HCS: autophagy modulators in MEF cells, primary screen, imaging, high-content, MEF GFP-LC3; AID 463193, 2010; MEF GFP-LC3 puncta imaging; test concentration mostly 10 µM; actives 0.98% (n = 190,000); calls only at 10 µM (by protocol);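 active = percentage of spot-positive cells more than 3 SD above its plate mean, without a fluorescence outlier flag or 80% toxicity; inconclusive = no clear call, values can overlap the other calls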;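 note: spot-positive cell cutoff set from DMSO-treated cells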
Active calls of the source: *; i = inactive; ? = inconclusive; / = no result shown; + = active, no number. This is a sample that favours compounds with a hit; in the whole collection about 1.9% have one here.

SMILES	MT stabilizer	b-catenin transl	Ins promoter up	Autophagy HCS
O=C1Nc2ccc(Br)cc2C1(O)Cc1ccccn1 (stereo not drawn)	2.2	1.8	0.21	i
Cc1ccc2c(c1)NC(=O)C(CC(=O)NCCCN1CCN(c3cc(C)ccc3C)CC1)O2 (stereo not drawn)	6.8	/	-0.69	+
Cc1ccc(Cl)cc1N1CCN(Cc2cc(=O)n3ccsc3n2)CC1	1.9	3.0	-0.23	i
COc1ccc(N2CC(C(=O)NCc3ccco3)CC2=O)cc1 (stereo not drawn)	2.5	3.7	0.29	i
CCc1ccc2nc(Nc3nc(COC)cc(=O)[nH]3)nc(C)c2c1	1.8	0.2	-1.2	i
CCC(C)NC(=O)Cn1cc(S(=O)(=O)N2CCN(c3ccccc3F)CC2)c2ccccc2c1=O (stereo not drawn)	2.7	-2.4	-0.11	i
COc1ccc(NC2=C(NCCO)C(=O)c3ccccc3C2=O)cc1	21.1*	38.9	-1.18	i
CC(=O)Nc1ccc(/C=C(\C#N)C(=O)NCc2ccccc2)cc1	1.8	/	0.28	i
CCOC(=O)c1ccccc1NC(=O)CN(c1ccccc1)S(=O)(=O)N(C)C	1.6	-1.2	-0.16	i
CCN(CC)c1ccc(/C=C(/C#N)C(=O)NCc2ccccc2)o1	2.4	0.9	2.95	+
NC(=O)CNC(=O)c1ccc(Cl)cc1	/	2.2	-0.79	/
CN(C)c1ccc(C(=O)c2ccc(N(C)C)c3ccccc23)cc1	11.9	39.1	-5.22	+
Cn1c2ccccc2n2c(=O)c(Cl)c(-c3ccccc3)c(C#N)c12	2.1	-0.9	-0.29	+
COc1ccccc1NC(=O)c1sc2nc(Cc3ccccc3)cc(C(F)(F)F)c2c1N	i	-0.5	0.13	+
N#CC1=C2SCC(O)(c3ccccc3)N2C(=O)CC1c1cccs1 (stereo not drawn)	31.8*	175.5*	-0.77	i
O=C(NCC1CCCO1)C1CCN(S(=O)(=O)N2CCCC2)CC1 (stereo not drawn)	1.7	-0.4	3.58*	i
CCc1ccc(NSc2ccccc2[N+](=O)[O-])cc1	46.2*	1.0	-0.07	i
N=c1c2c(-c3ccccc3)c(-c3ccccc3)n(Cc3ccco3)c2ncn1CCCN1CCOCC1	44.1	6.9	-1.16	i
Cc1ccc(CNC(=O)CNC(=S)N(Cc2ccccc2)Cc2ccccc2F)cc1	2.3	-1.2	-0.62	+
COC(=O)c1sccc1NC(=S)N1CCN(c2cccc(C)c2C)CC1	15.0*	-0.9	-0.28	i
C=CCOc1ccc(C2C(C#N)=C(N)N(Nc3ccccc3)C3=C2C(=O)CCC3)cc1OC (stereo not drawn)	39.5*	0.5	0.56	i
CC(C)C(=O)c1cn(CC(=O)NCC2CCCO2)c2ccccc12 (stereo not drawn)	4.2	-3.9	0.57	i
CCN(CC)CC(=O)Nc1ccc2c(c1)Nc1ccccc1CC2	31.3*	19.4	-2.26	i
C[C@@H]1CN(c2c(F)c(N)c3c(=O)c(C(=O)O)cn(C4CC4)c3c2F)C[C@H](C)N1	/	0.4	0.01	/
CCN(CC)C(=O)CSc1nc2ncccc2[nH]1	5.1	-0.8	0.96	i
SMILES	MT stabilizer	b-catenin transl	Ins promoter up	Autophagy HCS
CCc1cc2c(CN3CCN(C)CC3)cc(=O)oc2cc1O	4.4	-5.0	-0.57	i
CC(C)=CC(=O)OCC(=O)Nc1cc(C)cc(C)c1	1.6	-2.2	0.6	i
c1ccc(-c2cn3nc(-c4ccccc4)c(-c4ccccc4)nc3n2)cc1	1.2	0.3	2.99	+
COc1ccc2c(c1)c(=O)c(C(=O)c1ccccc1)cn2Cc1ccccc1	17.1*	-0.7	0.68	i
COc1cc(C2Nc3ccc4ncccc4c3C3=C2C(=O)CCC3)cc(OC)c1O (stereo not drawn)	47.5*	0.0	-0.69	i
Cc1c(C(=O)Nc2ccc3c4c(cccc24)CC3)cccc1[N+](=O)[O-]	21.8*	-2.4	-0.18	i
CC(Sc1ccccc1)C(=O)NN=C1CCCCCC1 (stereo not drawn)	3.1	-0.1	8.07*	i
Cc1csc2c(N3CCN(C(=S)Nc4ccc(F)cc4F)CC3)ncnc12	/	1.1	/	/
CCC(=O)Nc1ccc2nc(C3CC3)n(Cc3ccccc3)c(=O)c2c1	1.3	-2.6	-0.12	i
COc1ccc(CNC(=O)CN(c2cccc([N+](=O)[O-])c2)S(C)(=O)=O)cc1	4.0	-0.6	0.51	i
CN(C)c1ccc(/C=N/NC(=O)c2ccc(Cl)cc2)cc1	1.2	/	/	i
CCOC(=O)C1=C(O)/C(=C/c2cn(CC(=O)NCC3CCCO3)c3ccccc23)SC1=Nc1ccc(C)cc1 (stereo not drawn)	3.6	/	/	+
CCCC(=O)Nc1ccccc1Sc1ncnc2scc(-c3ccccc3)c12	2.0	/	-0.05	i
O=C1CC(c2cccc(Br)c2)c2cc3c(cc2N1)CCC3 (stereo not drawn)	28.1*	-0.1	-2.05	i
CN1c2ccsc2/C(=N/NC(=O)c2c(F)cccc2F)CS1(=O)=O	1.5	-4.2	/	i
CC(C)(C)c1ccc(-c2nnc(N)o2)cc1	/	-2.1	0.09	/
CN(C)c1ccc(/C=N/NC(=O)c2ccccc2Cl)cc1	21.2*	76.7*	0.2	i
Cc1ccccc1OCCSc1nnc(-c2cccnc2)n1N	3.2	3.1	1.07	i
S=C1NCCc2ccc(Cl)cc2C1c1ccccc1Cl (stereo not drawn)	2.0	-2.5	-1.14	i
COC(CNC(=O)c1ccc(Cn2c(=S)[nH]c3cc4c(cc3c2=O)OCO4)cc1)OC	2.7	-2.5	3.48*	i
CC(C)NC(=O)N1CCN(c2ccncc2S(=O)(=O)N2CCOCC2)CC1	2.2	-4.1	5.83*	i
CCN(CC)c1ccc(C=C(c2nnnn2-c2ccc(C)cc2)c2nnnn2-c2ccc(C)cc2)cc1	4.4	2.4	1.56	+
COC(=O)c1c(NC(=O)CC2Nc3cc(C)c(C)cc3NC2=O)sc(C)c1C (stereo not drawn)	3.6	21.3	6.44*	i
Cn1cccc1Cc1nnc(SCC(=O)Nc2ccc(Cl)cc2)n1-c1ccc(F)cc1	2.6	-3.1	0.84	+
CC(C)Cn1cnc2c(c(-c3ccccc3)c(-c3ccccc3)n2Cc2ccco2)c1=N	1.7	/	-3.58	+
Cc1cc2c(c(/C=C/C(=O)c3ccccc3)c1)OC1(C=C2)Oc2ccccc2C(=O)N1C (stereo not drawn)	9.7	-5.2	-2.09	i
Cc1nc(C)c2c(=O)cc(-c3ccccc3)[nH]c2n1	42.6*	38.2	0.34	i
Cn1c(SCC(=O)N/N=C/c2ccc([N+](=O)[O-])s2)nnc1-c1ccc(Cl)cc1	3.5	-3.2	-0.13	i
CCN1CCN(C(=O)c2ccccc2NS(=O)(=O)c2ccc(Cl)cc2)CC1	5.8	-2.1	-1.02	i
